Assay outcomes from PubChem BioAssay.
Only some compounds are listed: those with a hit (about 4.3% of all), similar ones and a draw of the others.
SMARCA2 activ: increases SMARCA2 function in MMTV reporter cells; MG213 cells, MMTV-luciferase reporter, dexamethasone, overnight; activation, % at 9.1 µM; 370,000 compounds, 1% hits; AID 652017; in the data active means activation above about 7.8%;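 further: 0% = vehicle wells and 100% = reference activator wells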
CR mimetic SO: yeast age-related superoxide inhibition as caloric restriction mimetic; superoxide response (% of plate mean), % at 10 µM; AID 2690; 330,000 compounds, 0.18% hits; S. cerevisiae aged cells, superoxide DHE fluorescence; active compounds read low;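 active means superoxide response under a set limit, about three screen SD below normal, cut at about 65% in these data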;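 further: yeast aged for seven days with compound at 30 °C before DHE staining; 100% = average MFI of all compound-treated wells on the plate with controls excluded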
Lipid droplet: modulators of hepatic lipid droplet formation; AID 1656; AML12 mouse hepatocytes, oleate lipid droplets, BODIPY imaging; 240,000 compounds, 0.4% hits; inhibition, % at 6.5 µM;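 active means lipid droplet intensity inhibited by at least 50%, with more than 500 cells counted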
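Assay system: AML12 hepatocytes (mouse); Probe or stimulus: oleic acid at 100 µM to induce lipid droplet formation; Dosing: compound at 6.5 µM only; Schedule: compound with oleate, overnight; Detection: fluorescence imaging, 20x objective, two fields per well; Measure: % inhibition of lipid droplet signal.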
SR-BI DiI-HDL act: activators of SR-BI mediated HDL lipid uptake. 320,000 compounds, 0.096% hits. CHO ldlA[mSR-BI] cells, DiI-HDL uptake fluorescence, 3 h; 100 = double the neutral-control signal. activation, % at 12.5 µM;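 active means mean replicate activation of at least 60% and every replicate at or above 60%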;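 further: 0% = median plate neutral-control signal and 100% = twice that signal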
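System: CHO ldlA[mSR-BI] cells / Medium: HEPES-buffered (25 mM, pH 7.4) F12 plus 0.5% BSA / Probe or stimulus: labelled HDL, 10 µg/mL / Doses: single compound concentration, delivered by pin transfer / Schedule: 3 h, 37 °C / Measured by: DiI fluorescence, bottom read / Measure: cell-associated DiI fluorescence as measure of HDL uptake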
SR-BI HDL uptake: blocks mouse SR-BI lipid uptake from DiI-HDL; AID 488896; ldlA[mSR-BI] CHO cells, DiI-HDL uptake fluorescence, 3 h; 320,000 compounds, 0.96% hits; inhibition, % at 12.5 µM; Q61009;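 active means mean replicate inhibition of at least 70% and a set share of replicates each scoring 70 or more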;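 further: 0% = median of neutral control wells and 100% = median of positive control wells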
AHR activator: activators of human aryl hydrocarbon receptor. P35869. AHR-responsive luciferase reporter cells, luminescence. activation, % at 5 µM. 320,000 compounds, 2.5% hits. AID 2796; in the data active means activation above about 47%;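 further: 0% = vehicle wells and 100% = reference agonist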
AHR act confirm: confirmation of human aryl hydrocarbon receptor activators. human cells, AHR-responsive luciferase reporter, luminescence. 2,300 compounds, 87% hits. shares compounds with AHR activator. activation, % at 9 µM; in the data active means activation above about 49%;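 further: HepG2 hepatoma cells carrying a DRE-driven firefly luciferase reporter; 0% = vehicle wells and 100% = reference agonist wells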
PXR counter: activates human PXR in AHR activator counter-screen; shares compounds with AHR activator; cell-based PXR reporter, luciferase luminescence; activation, % at 11.6 µM; 2,300 compounds, 88% hits; AID 434939; in the data active means activation above about 11%;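 further: human hepatoma DPX-2 cells expressing full-length human PXR; 0% = DMSO and 100% = reference agonist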
Target sequence (O75469 whole entry, looked up): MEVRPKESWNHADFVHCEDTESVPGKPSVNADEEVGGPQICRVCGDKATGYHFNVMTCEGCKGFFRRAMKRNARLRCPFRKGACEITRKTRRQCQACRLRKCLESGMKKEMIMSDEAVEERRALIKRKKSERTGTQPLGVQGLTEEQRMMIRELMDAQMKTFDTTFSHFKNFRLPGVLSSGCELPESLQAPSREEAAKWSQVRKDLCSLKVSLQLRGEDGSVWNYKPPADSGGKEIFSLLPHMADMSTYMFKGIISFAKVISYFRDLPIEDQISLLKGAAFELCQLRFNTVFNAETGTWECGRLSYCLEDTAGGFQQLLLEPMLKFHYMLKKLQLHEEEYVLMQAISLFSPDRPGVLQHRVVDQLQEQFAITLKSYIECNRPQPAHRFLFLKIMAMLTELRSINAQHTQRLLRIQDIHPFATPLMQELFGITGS
* = called active by the depositor; nt = no result shown.

SMILES	SMARCA2 activ	CR mimetic SO	Lipid droplet	SR-BI DiI-HDL act	SR-BI HDL uptake	AHR activator	AHR act confirm	PXR counter
CCOc1ccc2nc(NC(=O)Nc3cccs3)sc2c1	2.7	85.8	nt	-39.8	39.8	95.6*	90.2*	12.0*
Nn1c(SCC(=O)N2CCOCC2)nnc1-c1cc(-c2ccc(F)cc2)n[nH]1	-1.3	nt	nt	nt	nt	nt	nt	nt
C/C(=N\NC(=O)c1ccccc1-n1cccc1)C1CC1	-4.0	97.5	-3.0	6.7	-6.7	98.3*	4.0	8.7
O=C(OC12CCCN(C1)/C(=C/c1ccccc1)C2)c1ccccc1 (stereo unspecified)	0.6	nt	nt	nt	nt	nt	nt	nt
CC(C)(C)OC(=O)NCc1cc(F)ccc1/C=C/S(=O)(=O)NCc1ccccc1	-0.1	nt	nt	nt	nt	nt	nt	nt
O=C(/C=C/c1ccc(F)cc1)N1CCc2ccccc2C1	4.0	114.2	nt	11.7	-11.7	100.0*	135.8*	59.6*
CCn1c2ccccc2c2cc(NC(=O)CSc3nnc(-c4ccc(OC)c(OC)c4)n3N)ccc21	-1.0	102.1	nt	-35.3	35.3	32.6	nt	nt
O=C(NC1=N[C@@]2(C=C3CCCCC3n3c(=O)n(-c4ccccc4)c(=O)n32)[C@H](Cc2ccccc2)N1Cc1ccccc1)c1ccccc1 (stereo partly specified)	-5.3	nt	nt	nt	nt	nt	nt	nt
O=C(O)COc1ccccc1C=NNC(=O)Cc1cc(=O)[nH][nH]1	-4.8	nt	nt	nt	nt	nt	nt	nt
CC(=O)Nc1cccc(NC(=O)c2cccc3cccnc23)c1	0.0	125.5	-0.4	-3.8	3.8	123.9*	100.9*	55.6*
CCC(C)(C)c1ccc(Oc2cccc(C(=O)O)c2)cc1	2.8	94.5	6.0	6.8	-6.8	4.4	nt	nt
O=[N+]([O-])c1ccc(OC2OCC(O)C(O)C2O)cc1 (stereo unspecified)	-4.3	nt	nt	nt	nt	nt	nt	nt
FC(F)(F)c1ccccc1NC(=S)OC1CCC12CCC(c1ccccc1)CC2 (stereo unspecified)	-4.6	nt	nt	nt	nt	nt	nt	nt
COc1ccc(/C=C/S(=O)(=O)NCC(C)C)c(CNC(=O)OC(C)(C)C)c1	-3.5	nt	nt	nt	nt	nt	nt	nt
COC(=O)C1CN(Cc2ccccc2)CCS(=O)(=O)N1Cc1cn(Cc2cccc(Cl)c2)nn1 (stereo unspecified)	-2.7	nt	nt	nt	nt	nt	nt	nt
C[C@H](CO)N1C[C@H](C)[C@H](CN(C)S(=O)(=O)c2cccs2)Oc2ncc(Br)cc2C1=O	2.7	nt	nt	nt	nt	nt	nt	nt
Clc1ccccc1-c1nc(-c2ccc(Br)o2)no1	2.5	103.7	-6.5	37.0	-37.0	100.5*	108.2*	42.8*
Clc1cccc(-c2ccc(-c3nc4ccccn4c3NCc3ccccc3)cc2)c1	3.2	127.4	nt	-69.0	69.0	97.6*	70.8*	7.0
CCN(CC)S(=O)(=O)c1cc(C(=O)N=c2sccn2C)ccc1OC	-2.3	85.3	-1.8	11.2	-11.2	99.6*	87.4*	125.4*
Sc1oc(-c2ccccc2)cc1C=Nc1ccccc1	1.6	124.0	10.1	-6.9	6.9	79.5*	38.6	20.2*
O=C(NCCc1c[nH]c2ccccc12)OCc1cn(-c2ccc(F)cc2F)nn1	-0.4	nt	nt	nt	nt	nt	nt	nt
COC(=O)C1=C(C)N(Cc2ccc(Br)cc2)C(=S)NC1c1cccc(OC)c1 (stereo unspecified)	-3.3	nt	nt	nt	nt	nt	nt	nt
COc1ccccc1OCc1nc(C#N)c(N2CC(C)CC(C)C2)o1 (stereo unspecified)	-1.5	95.7	nt	-43.7	43.7	91.2*	86.5*	86.4*
Clc1ccsc1-c1csc(-c2cccnc2)n1	6.0	108.4	25.9	2.1	-2.1	84.7*	142.2*	25.0*
c1ccc(-c2csc3nnc(SCc4ccc5c(c4)OCO5)n23)cc1	2.4	93.2	-31.9	-2.2	2.2	83.7*	48.1*	130.4*
SMILES	SMARCA2 activ	CR mimetic SO	Lipid droplet	SR-BI DiI-HDL act	SR-BI HDL uptake	AHR activator	AHR act confirm	PXR counter
COc1ccc(-c2nc3ncccc3o2)cc1NC(=O)c1cccs1	-1.8	97.5	-6.9	-28.6	28.6	80.7*	42.8	29.7*
Cc1ccc(Nc2nc(N)nc(-c3oc4ccccc4c3C)n2)cc1	nt	106.9	nt	-13.3	13.3	103.5*	-6.6	85.5*
COC(=O)C[C@H]1CC[C@@H]2[C@@H](COc3ccc(NC(=O)Nc4ccccc4OC)cc3C(=O)N2C)O1	-4.3	nt	nt	nt	nt	nt	nt	nt
c1cncc(-c2nc(-c3ccc4c(c3)OCO4)cs2)c1	7.5	112.2	-1.9	-9.7	9.6	94.7*	80.4*	26.8*
COc1ccc2oc(-c3ccccc3)cc(=O)c2c1	4.6	nt	nt	nt	nt	nt	nt	nt
Cc1ccc2ncccc2c1NC(=S)NC(=O)c1ccccc1	-3.1	105.6	-4.3	-9.9	9.9	86.1*	125.5*	37.0*
Cc1cccc(NC(=S)NN(Cc2ccccc2)c2ccccc2)c1C	-3.7	105.5	12.5	-6.2	6.2	115.6*	108.3*	213.5*
NNc1nc(-c2ccccc2)cs1	4.8	110.4	0.3	-6.9	6.9	79.8*	81.8*	26.7*
Cc1ccc2[nH]c(-c3ccccc3)cc(=O)c2c1	4.1	109.1	nt	16.6	-16.6	134.9*	34.1	56.5*
COc1ccccc1NS(=O)(=O)c1ccc(NC(C)=O)cc1	0.1	86.6	3.6	-5.4	5.4	2.4	nt	nt
COC(=O)[C@H](C(C)C)N1Cc2nnn(Cc3ccc(C)cc3)c2-c2ccccc2S1(=O)=O	1.1	nt	nt	nt	nt	nt	nt	nt
C=CCNc1sc(C(=O)c2ccccc2)c(N)c1-c1nc2ccccc2s1	nt	92.1	nt	-90.9	90.9*	131.9*	89.7*	43.5*
COc1ccc(NC(=O)c2ccc(Cl)nc2)cc1S(=O)(=O)N1CCOCC1	-2.6	93.6	nt	-53.0	53.0	92.2*	101.8*	20.9*
COc1ccccc1Nc1nc(N)nc(-c2cc3ccccc3o2)n1	4.6	100.3	-3.5	-21.0	21.0	84.7*	20.9	46.0*
Oc1c(-c2cc(-c3ccco3)[nH]n2)ccc2ccccc12	3.1	98.2	0.9	-32.8	32.8	115.6*	149.1*	13.2*
Cc1cc2[nH]c3c4ccccc4nc(C)c3c2cc1C	-7.5	nt	nt	11.0	-11.0	nt	nt	nt
O=[N+]([O-])c1ccccc1/C=N/Nc1nccnc1Cl	4.1	84.4	nt	9.2	-9.2	45.2	nt	nt
Oc1ccccc1C=NN1CCN(Cc2ccccc2)CC1	0.6	nt	nt	nt	nt	nt	nt	nt
C/C(=N\NC(=O)c1cc2c(s1)CCC(C)C2)c1ccc[nH]1 (stereo unspecified)	1.8	115.6	nt	-3.2	3.2	40.1	nt	nt
Cn1/c(=N\NC(=O)c2ccccc2Cl)sc2ccccc21	3.0	93.7	5.2	2.9	-2.9	136.1*	126.1*	53.3*
CCOc1ccc2nc(NC(=O)Cc3cccs3)sc2c1	nt	89.4	38.8	-21.2	21.2	33.8	nt	nt
